Measured values: ChEMBL document CHEMBL5214966, “Discovery of BT8009: A Nectin-4 Targeting Bicycle Toxin Conjugate for the Treatment of Cancer” (J Med Chem, 2022)
≈ marks a conversion by molar mass, not a printed value. Calls of active or inactive are those of the source. No cut-off for these calls is given here. *1 amine or outer side, *2 acyl side, *3 side chain or, on linkers, in order; H or OH if unused. Where a SMILES comes first, the peptide text is derived from it. Bridges are numbered along the chain shown (N, C = ends). [ ]: non-standard residue; d: D form. TATA = O=C(CC[*:1])N1CN(C(=O)CC[*:2])CN(C(=O)CC[*:3])C1

Columns and labels:
Nectin-4 = target: T1, Nectin-4 (Homo sapiens, UniProt Q96NY8); test: Displacement of tracer from C-terminal FLAG-tagged human Nectin-4 (32 to 349 residues) expressed in baculovirus infected sf9 cells assessed as inhibition constant measured at 5 to 10 mins interval for 60 mins by fluorescence polarization assay
T1 sequence (Q96NY8 whole entry): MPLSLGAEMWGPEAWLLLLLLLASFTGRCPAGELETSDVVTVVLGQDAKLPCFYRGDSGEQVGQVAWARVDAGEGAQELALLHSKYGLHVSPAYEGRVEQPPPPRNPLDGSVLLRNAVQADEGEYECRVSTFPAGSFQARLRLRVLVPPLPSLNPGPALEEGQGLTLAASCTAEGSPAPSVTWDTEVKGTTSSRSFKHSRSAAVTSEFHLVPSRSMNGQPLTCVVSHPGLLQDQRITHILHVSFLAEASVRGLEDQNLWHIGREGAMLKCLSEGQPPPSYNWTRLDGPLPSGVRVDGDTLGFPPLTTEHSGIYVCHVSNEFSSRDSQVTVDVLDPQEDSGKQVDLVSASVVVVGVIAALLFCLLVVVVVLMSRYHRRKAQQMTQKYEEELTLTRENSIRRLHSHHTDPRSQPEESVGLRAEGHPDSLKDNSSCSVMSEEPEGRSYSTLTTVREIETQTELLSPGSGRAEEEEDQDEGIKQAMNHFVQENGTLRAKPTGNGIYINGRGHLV

[1] = Thermodynamic solubility of the compound in phosphate buffer at pH 7.4; type: physicochemical; conditions: read-out: Therm_solubility
Method in brief: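 Thermodynamic solubility measured in phosphate buffer at pH 7.4, expressed in mg/mL.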

[2] = Stability in mouse plasma assessed as half life measured upto 24 hrs by LC-MS/MS analysis; type: ADME, cell-free
[3] = Stability in human plasma assessed as half life measured upto 24 hrs by LC-MS/MS analysis; type: ADME, cell-free
MDA-MB-468 [4] = test: Antitumor activity against human MDA-MB-468 cells xenografted in Balb/c mouse model assessed as tumor regression at 3 mg/kg, iv twice weekly or 5 mg/kg, iv once weekly administered as bolus injection for 18 days; type: functional, organism-based; conditions: dose 3-5 mg/kg, time 18.0 day
Method in brief: (§1)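 Dosing regimens were 3 mg/kg once weekly, 3 mg/kg twice weekly, or 5 mg/kg once weekly. Dosing ran 18 days. After dosing stopped, the 5 mg/kg once-weekly group was followed to day 42. Read-out was tumour growth/regression.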

[5] = Plasma protein binding in mouse by LC/MS/MS analysis; type: ADME, cell-free; conditions: read-out: PPB (converted)
[6] = Plasma protein binding in human LC/MS/MS analysis; type: ADME, cell-free; conditions: read-out: PPB (converted)
[7] = Half life in mouse at 3 mg/kg, iv administered as bolus injection; type: ADME, organism-based; conditions: in vivo
Method in brief: (§2)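 Mouse pharmacokinetics after a single 3 mg/kg IV bolus. Terminal half-life, plasma clearance (mL/min/kg) and steady-state volume of distribution (L/kg) were derived from plasma levels.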

[8] = Clearance in mouse plasma at 3 mg/kg, iv administered as bolus injection; type: ADME, organism-based; method in brief: as §2
[9] = Volume of distribution at steady state in mouse at 3 mg/kg, iv administered as bolus injection; type: ADME, organism-based; conditions: in vivo, read-out: Vdss; method in brief: as §2
MDA-MB-468 [10] = test: Antitumor activity against human MDA-MB-468 cells xenografted in Balb/c mouse model assessed as tumor regression 5 mg/kg, iv administered as bolus injection once weekly for 18 days and measured upto 42 days; type: functional, organism-based; conditions: time <= 42.0 day; method in brief: as §1
[11] = Toxicity in Balb/c mouse assessed as drug tolerability at 3 to 5 mg/kg, iv administered as bolus injection measured upto 42 days; type: organism-based; conditions: in vivo, 1008 h, dose 3-5 mg/kg, time < 42 day
Method in brief: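 Doses were 3 mg/kg once or twice weekly and 5 mg/kg once weekly over 18 days, with one group monitored to day 42.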

MDA-MB-468 [12] = test: Antitumor activity against human MDA-MB-468 cells xenografted in Balb/c mouse model assessed as tumor regression at 3 mg/kg, iv administered as bolus injection once weekly for 18 days; type: functional, organism-based; conditions: time 18.0 day; method in brief: as §1

Row | Compound | Ki (Nectin-4) [nM] | solubility thermodynamic [1] [µg/mL] | half-life [2] [h] | half-life [3] [h] | Activity (MDA-MB-468 [4]) | fraction unbound [5] | fraction unbound [6] | half-life [7] [h] | clearance [8] [mL/min/kg] | Vd [9] [L/kg] | Activity (MDA-MB-468 [10]) | Activity [11] | Activity (MDA-MB-468 [12])
1 | CC[C@H](C)[C@@H]1NC(=O)[C@@H]2CCCN2C(=O)[C@H](Cc2c[nH]c3ccccc23)NC(=O)[C@H](CO)NC(=O)[C@H](Cc2c[nH]c3ccccc23)NC(=O)[C@H](CC(N)=O)NC(=O)[C@H](CCCCN)NC(=O)[C@H](CCSC)NC(=O)[C@@H]2CSCCC(=O)N3CN(CN(C3)C(=O)CCSC[C@@H](NC(C)=O)C(=O)N3CCC[C@H]3C(=O)N[C@@H](Cc3ccccc3)C(=O)NCC(=O)N2)C(=O)CCSC[C@@H](C(=O)N[C@H](C(=O)N[C@@H](CC(N)=O)C(=O)N[C@@H](CCCCN)C(N)=O)[C@@H](C)O)NC(=O)[C@H](Cc2c[nH]c3ccccc23)NC1=O (Ac-[dC]PFGCMKNWSWPIWCTNK-NH2; linker 1-5-15 via TATA) | 13.5 | 4400 (≈ 1770 µM) | 2.2 | > 24 | – | – | – | – | – | – | – | – | –
2 | CC[C@H](C)[C@@H]([C@H](CC(=O)N1CCCC1[C@@H](OC)[C@H](C)C(=O)N[C@@H](C)[C@H](O)c1ccccc1)OC)N(C)C(=O)[C@@H](NC(=O)[C@H](C(C)C)N(C)C(=O)OCc1ccc(NC(=O)[C@H](CCCNC(N)=O)NC(=O)[C@@H](NC(=O)CCCC(=O)NCCC(=O)N(C)CC(=O)N(C)CC(=O)N(C)CC(=O)N(C)CC(=O)N(C)CC(=O)N(C)CC(=O)N(C)CC(=O)N(C)CC(=O)N(C)CC(=O)N(C)CC(=O)N[C@@H](C)N[C@@H](CCCCNC(=N)N)C(=O)N[C@@H](CC(=O)O)C(=O)N[C@H]2CSCCC(=O)N3CN4CCC(=O)SC[C@H](NC(=O)[C@H](CC(C)C)NC(=O)[C@@H]5CCCN5C(=O)[C@H](CC(N)=O)NC(=O)[C@H](C(C)C)NC(=O)[C@H](CC(C)C)NC(=O)C5C[C@@H](O)CN5C2=O)C(=O)N[C@@H](CC(C)C)C(=O)N[C@@H](Cc2c[nH]cn2)C(=O)N2CCCC2C(=O)N[C@@H](CC(=O)O)C(=O)N[C@@H](Cc2c[nH]c5ccccc25)C(=O)N[C@@H](Cc2c[nH]c5ccccc25)C(=O)NC(CCCCNC(=N)N)C(=O)N[C@H](C(N)=O)CSCCC(=O)N(C4)C3)C(C)C)cc1)C(C)C (stereo partly specified) | – | 800 (≈ 175 µM) | 4.4 | > 57.8 | Active | 0.118 | 0.207 | 1 | 3.5 | 0.25 | Active | Non-Toxic | Active
